# Experiments:
# human AHR = molecular target: T1, human AHR (Homo sapiens, UniProt P35869); assay: Human AHR-dependent luciferase reporter assay; type: cell-based; conditions: HepG2 40/6 luciferase reporter, 4 hours, normalized to 10 nM TCDD and VEH
# T1 sequence (P35869 11-848): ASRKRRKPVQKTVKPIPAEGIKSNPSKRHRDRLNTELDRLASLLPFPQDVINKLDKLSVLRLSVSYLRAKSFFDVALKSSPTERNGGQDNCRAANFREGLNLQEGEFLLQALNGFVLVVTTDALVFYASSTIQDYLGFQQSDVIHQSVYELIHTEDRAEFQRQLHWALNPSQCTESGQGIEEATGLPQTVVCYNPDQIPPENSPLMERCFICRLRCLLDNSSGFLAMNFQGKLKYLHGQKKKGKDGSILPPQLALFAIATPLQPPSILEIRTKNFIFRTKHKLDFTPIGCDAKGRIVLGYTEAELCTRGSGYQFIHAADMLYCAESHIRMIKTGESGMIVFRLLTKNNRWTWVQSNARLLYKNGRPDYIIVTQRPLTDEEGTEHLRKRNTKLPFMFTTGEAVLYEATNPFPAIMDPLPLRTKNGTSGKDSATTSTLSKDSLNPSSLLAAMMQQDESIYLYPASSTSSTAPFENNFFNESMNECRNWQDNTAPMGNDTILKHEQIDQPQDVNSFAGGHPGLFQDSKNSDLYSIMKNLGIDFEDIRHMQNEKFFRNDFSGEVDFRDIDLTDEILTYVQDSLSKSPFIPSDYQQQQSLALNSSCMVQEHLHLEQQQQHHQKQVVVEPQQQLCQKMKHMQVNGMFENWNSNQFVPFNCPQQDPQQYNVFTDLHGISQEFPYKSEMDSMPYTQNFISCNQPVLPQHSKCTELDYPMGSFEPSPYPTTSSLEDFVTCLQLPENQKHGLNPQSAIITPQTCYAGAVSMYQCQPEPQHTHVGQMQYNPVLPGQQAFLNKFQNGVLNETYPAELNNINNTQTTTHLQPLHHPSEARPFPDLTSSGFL
# AHR target gene, CYP1A1 = assay: CYP1A1 induction in Caco2 cells; type: cell-based, human; conditions: 4 hours, mean serum concentrations
# mouse AHR = assay: Mouse AHR-dependent luciferase reporter assay; type: cell-based; conditions: Hepa 1.1 cells, 4 hours, mean concentrations measured in mouse sera
# Outline: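 Hepa 1.1 cells were grown in αMEM with 8% FBS and 1% penicillin-streptomycin, then seeded 24 h before treatment. […] Lysate luciferase was read by luminometer and compared with vehicle; one-way ANOVA.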
# IL1B = type: cell-based, human; conditions: FLS co-treated with 0.5 ng/mL IL1β, 24 hours; TCDD 10 nM
# Outline: (§1)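 Primary human fibroblast-like synoviocytes from healthy donors, kept and treated in Synoviocyte Growth Medium. […] RNA was isolated and transcripts quantified by real-time qPCR relative to ACTB, normalised to TCDD (10 nM) and vehicle. Mean ± SEM; one-way ANOVA.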
# EREG = type: cell-based, human; conditions: FLS co-treated with 0.5 ng/mL IL1β, 24 hours; TCDD 10 nM
# Outline: as §1
SMILES,EC25 (human AHR),also measured
"O=C(O)C(O)Cc1c[nH]c2ccccc12 (centres unmarked) [Indole-3-lactic acid, indole-3-lactic acid]",25.9 µM,
"O=C(O)CCc1c[nH]c2ccccc12 [Indole-3-propionic acid, indole-3-propionic acid]",19.2 µM,
"O=C(O)c1cc(=O)c2ccccc2[nH]1 [Kynurenic acid, kynurenic acid]",0.0408 µM,
"Nc1ccccc1C(=O)CC(N)C(=O)O (centres unmarked) [Kynurenine, kynurenine]",1.76 µM,"AHR activity (CYP1A1 transcripts by qPCR) versus vehicle (AHR target gene, CYP1A1): significantly different from the vehicle treatment; induction of luciferase activity relative to the vehicle treatment (mouse AHR): ~ 6 fold"
"Clc1cc2c(cc1Cl)Oc1cc(Cl)c(Cl)cc1O2 [TCDD, 2,3,7,8-tetrachlorodibenzo-p-dioxin]",,induction in IL1B expression (IL1B): 192 fold; induction in EREG expression (EREG): 27 fold

# Reference: publication PMC10334013 (International Journal of Tryptophan Research : IJTR, 2023)
